From ChEMBL document CHEMBL4130408, “Photoactivation provides a mechanistic explanation for pan-assay interference behaviour of 2-aminopyrroles in lipoxygenase inhibition” (Eur J Med Chem, 2017)

The compounds below were run against T1, Polyunsaturated fatty acid lipoxygenase ALOX15 (Homo sapiens) (UniProt P16050) (assay: Inhibition of recombinant human 15-LOX-1 expressed in Escherichia coli BL21(DE3) assessed as residual activity at 50 uM using linoleic acid as substrate preincubated for 10 mins followed by substrate addition).
T1 sequence (whole entry): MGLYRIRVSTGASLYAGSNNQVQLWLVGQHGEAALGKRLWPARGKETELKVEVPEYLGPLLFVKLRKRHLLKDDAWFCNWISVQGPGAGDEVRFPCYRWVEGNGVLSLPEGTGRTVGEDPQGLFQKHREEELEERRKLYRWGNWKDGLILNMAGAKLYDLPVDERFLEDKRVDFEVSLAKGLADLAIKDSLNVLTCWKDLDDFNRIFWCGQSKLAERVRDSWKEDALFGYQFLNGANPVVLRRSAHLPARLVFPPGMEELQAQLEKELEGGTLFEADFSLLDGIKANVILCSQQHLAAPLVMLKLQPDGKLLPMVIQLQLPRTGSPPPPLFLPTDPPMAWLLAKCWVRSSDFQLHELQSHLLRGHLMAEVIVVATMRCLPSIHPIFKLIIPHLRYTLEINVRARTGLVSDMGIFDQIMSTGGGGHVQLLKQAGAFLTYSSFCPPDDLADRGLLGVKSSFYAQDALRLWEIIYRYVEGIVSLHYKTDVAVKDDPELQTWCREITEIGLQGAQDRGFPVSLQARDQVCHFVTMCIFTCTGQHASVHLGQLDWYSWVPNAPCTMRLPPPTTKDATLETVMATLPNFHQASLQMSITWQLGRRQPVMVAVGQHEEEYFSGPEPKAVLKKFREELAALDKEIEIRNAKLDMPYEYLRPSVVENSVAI
Method in brief: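 h-15-LOX-1 (1:100 enzyme stock, 1:400 final) preincubated 10 min at room temperature with inhibitor in 25 mM HEPES pH 7.4, then linoleic acid added to 25 µM final (inhibitor 50 µM final). 13(S)-HpODE formation read as A234 over time, rate taken from linear part within first 16 min; no-inhibitor = 100%, no-enzyme = 0%. Triplicate.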
Compound `Nc1[nH]c(C(=O)c2ccccc2)c(-c2cccnc2)c1C(=O)NC1CCCCC1` has an Activity of 77.5%. With `Nc1[nH]c(C(=O)c2ccccc2)c(-c2ccccc2C(F)(F)F)c1C(=O)NC1CCCCC1` the Activity was 101%. `COc1ccc(C(=O)c2[nH]c(N)c(C(=O)NCCc3c[nH]c4ccccc34)c2-c2ccc(Cl)cc2Cl)cc1` gave an Activity of 64.5%. In the case of `Nc1[nH]c(C(=O)c2ccccc2)c(-c2ccc(Cl)cc2Cl)c1C(=O)NCCc1c[nH]c2ccccc12`, the Activity is reported as 22.8%. `COC(=O)c1c(N)[nH]c(C(=O)c2ccccc2)c1-c1ccccc1Br` gave an Activity of 74.8%. `Nc1[nH]c2cc(C(F)(F)F)ccc2c1C(=O)NCc1ccc(F)cc1` showed an Activity of 102%. `Nc1[nH]c(C(=O)c2ccc(Br)cc2)c(-c2ccncc2)c1C(=O)NCCc1c[nH]c2ccccc12` showed an Activity of 86.1%. For `COc1ccc2cccc(-c3c(C(=O)c4ccc(Br)cc4)[nH]c(N)c3C(=O)NCc3ccc(F)c(F)c3)c2c1`, the Activity was 86.3%. In the case of `N#Cc1c(N)[nH]c(C(=O)c2ccccc2)c1-c1ccccc1Br`, the Activity is reported as 62.3%. For `Nc1[nH]c(C(=O)c2ccccc2)c(-c2ccc(F)cc2)c1C(=O)c1c[nH]c2ccccc12`, the Activity was 116%. Work on `Nc1[nH]c(C(=O)c2ccc(Br)cc2)c(-c2ccc(Br)cc2)c1C(=O)NCc1ccc(F)cc1` yielded an Activity of 102%. In the case of `COc1ccc(C(=O)c2[nH]c(N)c(C(=O)NCCc3ccc(Cl)cc3Cl)c2-c2ccccc2Br)cc1`, the Activity is reported as 86.4%. `Nc1[nH]c(C(=O)c2ccc(Br)cc2)c(-c2ccccc2Br)c1C(=O)NCCc1c[nH]c2ccccc12` was tested, and the Activity was 83.1%. `Nc1[nH]c(C(=O)c2ccccc2)c(-c2ccc(Cl)cc2)c1C(=O)N1CCCC1` showed an Activity of 123%. Compound `COc1ccc(-c2c(C(=O)c3ccccc3)[nH]c(N)c2C(=O)c2ccccc2)cc1OC` has an Activity of 97.9 to 105%. For `Nc1[nH]c(C(=O)c2ccccc2)c(-c2cccc(Br)c2)c1C(=O)c1ccccc1`, the Activity was 61.2%. `Nc1[nH]c(C(=O)c2ccccc2)c(-c2cccc3ccccc23)c1C(=O)c1ccccc1` was tested, and the Activity was 108%. `CC(NC(=O)c1c(N)[nH]c(C(=O)c2ccc(Cl)cc2)c1-c1ccc(Br)cc1)c1cccc2ccccc12` (stereo not drawn) gave an Activity of 122%. With `Nc1[nH]c(C(=O)c2ccccc2)c(-c2ccc(Br)cc2)c1C(=O)NCCCN1CCOCC1` the Activity was 104%. For `Nc1[nH]c(C(=O)c2ccccc2)c(-c2ccc(Br)cc2)c1C(=O)c1cccs1`, the Activity was 81.3%. Work on `Nc1[nH]c(C(=O)c2ccccc2)c(-c2ccc(Cl)cc2)c1C(=O)c1c[nH]c2ccc(Br)cc12` yielded an Activity of 50.9%. With `CCCCNC(=O)c1c(N)[nH]c(C(=O)c2ccc(F)cc2)c1-c1ccc(Cl)cc1C` the Activity was 107%. With `Nc1[nH]c(C(=O)c2ccccc2)c(-c2ccc(Cl)cc2F)c1C(=O)NCCc1c[nH]c2ccccc12` the Activity was 74.8%. With `Nc1[nH]c(C(=O)c2ccccc2)c(-c2ccc(Br)cc2)c1C(=O)c1ccccc1` the Activity was 63.2%. `Nc1[nH]c(C(=O)c2ccccc2)c(-c2ccccc2[N+](=O)[O-])c1C(=O)NCCc1c[nH]c2ccccc12` was tested, and the Activity was 98.1%. With `Nc1[nH]c(C(=O)c2ccccc2)c(-c2ccc3ccccc3c2)c1C(=O)NCc1ccc(-c2ccccc2)cc1` the Activity was 122%. For `Nc1[nH]c(C(=O)c2ccccc2)c(-c2cccc3ccccc23)c1C(=O)NCc1ccc(F)c(F)c1`, the Activity was 62.2%. `Nc1[nH]c(C(=O)c2ccc(Br)cc2)c(-c2ccc(Cl)cc2)c1C(=O)NCCc1c[nH]c2ccccc12` gave an Activity of 19.3%. `Nc1[nH]c(C(=O)c2ccccc2)c(-c2ccccc2C(F)(F)F)c1C(=O)c1c[nH]c2ccccc12` gave an Activity of 94.1%. For `COc1ccc2cccc(-c3c(C(=O)c4ccc(Br)cc4)[nH]c(N)c3C(=O)NC3CCCCC3)c2c1`, the Activity was 34%. Work on `Nc1[nH]c(C(=O)c2ccccc2)c(-c2cccc3ccccc23)c1C(=O)c1c(-c2ccccc2)[nH]c2ccccc12` yielded an Activity of 89.9%. `Nc1[nH]c(C(=O)c2ccccc2)c(-c2ccc(Cl)c(F)c2)c1C(=O)c1c[nH]c2ccccc12` gave an Activity of 91.7%. For `Cc1[nH]c2ccccc2c1C(=O)c1c(N)[nH]c(C(=O)c2ccc(Br)cc2)c1-c1ccc(Br)cc1`, the Activity was 29.7%. `CC(C)(C)C(=O)c1c(N)[nH]c(C(=O)c2ccccc2)c1-c1ccc([N+](=O)[O-])cc1` showed an Activity of 110%. With `Nc1[nH]c2ccccc2c1C(=O)NCCc1ccc(Cl)cc1Cl` the Activity was 104%. With `Nc1[nH]c(C(=O)c2ccccc2)c(-c2ccncc2)c1C(=O)NCc1ccc(Cl)cc1` the Activity was 86.6%. `COc1ccc(C(=O)c2[nH]c(N)c(C(=O)NCCc3c[nH]c4ccccc34)c2-c2ccc(Cl)cc2)cc1` was tested, and the Activity was 68.1%. Work on `COc1ccc(C(=O)c2[nH]c(N)c(C(=O)NCCc3c[nH]c4ccccc34)c2-c2c(F)cccc2Cl)cc1` yielded an Activity of 71.3%. `Nc1[nH]c(C(=O)c2ccccc2)c(-c2ccccc2C(F)(F)F)c1C(=O)c1cccs1` showed an Activity of 86.4%. Compound `NC(=O)c1c(N)[nH]c(C(=O)c2ccccc2)c1-c1ccc2ccccc2c1` has an Activity of 79.1%. `Nc1[nH]c(C(=O)c2ccc(Br)cc2)c(-c2ccc(Br)cc2)c1C(=O)NCc1ccc(-c2ccccc2)cc1` was tested, and the Activity was 91.2%. Compound `COC(=O)c1c(N)[nH]c(C(=O)c2ccccc2)c1-c1ccc(Br)cc1` has an Activity of 94%. With `Cc1ccccc1-c1c(C(=O)c2ccccc2)[nH]c(N)c1C(=O)NCCc1c[nH]c2ccccc12` the Activity was 62.5%. For `Nc1[nH]c2cc(C(F)(F)F)ccc2c1C(=O)N1CCN(CCc2ccccc2)CC1`, the Activity was 109%. Work on `COc1ccc(-c2c(C(=O)c3ccc(Br)cc3)[nH]c(N)c2C(=O)NCCc2c[nH]c3ccccc23)cc1OC` yielded an Activity of 63.8%. `Nc1[nH]c(C(=O)c2ccc(Br)cc2)c(-c2ccc(Br)cc2)c1C(=O)N1CCCCC1` showed an Activity of 63.3%. `CC(C)(C)C(=O)c1c(N)[nH]c(C(=O)c2ccccc2)c1-c1ccc(F)cc1` gave an Activity of 91.4%. `Nc1[nH]c(C(=O)c2ccccc2)c(-c2ccc(Cl)c(Cl)c2)c1C(=O)NCCc1c[nH]c2ccccc12` gave an Activity of 36.8%. `Nc1[nH]c(C(=O)c2ccc(Br)cc2)c(-c2ccc(F)cc2)c1C(=O)NCCc1c[nH]c2ccccc12` was tested, and the Activity was 68.9%. In the case of `Nc1[nH]c(C(=O)c2ccc(Br)cc2)c(-c2ccc(Br)cc2)c1C(=O)NC1CCCCC1`, the Activity is reported as 83.4%. For `CC(C)(C)C(=O)c1c(N)[nH]c(C(=O)c2ccccc2)c1-c1c(F)cccc1F`, the Activity was 91.9%. In the case of `Nc1[nH]c(C(=O)c2ccccc2)c(-c2ccccc2Br)c1C(=O)NCCc1ccc(Cl)cc1Cl`, the Activity is reported as 93.8%. With `Cc1ccc([C@@H](C)NC(=O)c2c(N)[nH]c(C(=O)c3ccccc3)c2-c2ccccc2C(F)(F)F)cc1` the Activity was 96.4%. In the case of `Nc1[nH]c(C(=O)c2ccccc2)c(-c2ccc(Cl)cc2Br)c1C(=O)c1cccs1`, the Activity is reported as 91.2%. `Nc1[nH]c(C(=O)c2ccc(Br)cc2)c(-c2ccncc2)c1C(=O)c1ccccc1` gave an Activity of 109%. `COc1ccc(-c2c(C(=O)c3ccccc3)[nH]c(N)c2C(=O)c2ccc(Br)cc2)cc1OC` gave an Activity of 94.7%. Work on `Nc1[nH]c2cc(Cl)ccc2c1C(=O)NCCc1ccc(Cl)cc1` yielded an Activity of 80.2%. `Nc1[nH]c(C(=O)c2ccccc2)c(-c2ccccc2Br)c1C(=O)c1cccs1` was tested, and the Activity was 59.8%. `Nc1[nH]c(C(=O)c2ccccc2)c(-c2ccccn2)c1C(=O)NCCCCl` was tested, and the Activity was 92.1%. `CC(C)(C)C(=O)c1c(N)[nH]c(C(=O)c2ccccc2)c1-c1ccc(C(F)(F)F)cc1` was tested, and the Activity was 86.9%. With `Nc1[nH]c(C(=O)c2ccccc2)c(-c2ccccc2Br)c1C(=O)NCc1ccc(-c2ccccc2)cc1` the Activity was 91.3%. `Nc1[nH]c(C(=O)c2ccccc2)c(-c2ccccc2Br)c1C(=O)NCCc1c[nH]c2ccccc12` showed an Activity of 61.9%. In the case of `Nc1[nH]c(C(=O)c2ccccc2)c(-c2cccc(C(F)(F)F)c2)c1C(=O)NCc1cccc2ccccc12`, the Activity is reported as 2.31%.
